According to ChEMBL document CHEMBL3085768, “Structure-guided design of potent diazobenzene inhibitors for the BET bromodomains” (J Med Chem, 2013):
pIC50, pKi: −log10 of the molar value.

How the values were obtained:
[1] = target: Bromodomain-containing protein 4 (Mus musculus) (UniProt Q9ESU6); test: (§1) Inhibition of BRD4 in LPS-stimulated mouse RAW264.7 cells assessed as inhibition of NF-kappaB-mediated IL-6 expression preincubated for 30 mins followed by LPS stimulation measured after 24 hrs by ELISA; format: cell-based
Outline: (§2)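 RAW264.7 cells grown in DMEM/10% FBS at 37 °C, 5% CO2, plated at 3 × 10^5 cells/mL, pretreated with inhibitor for 30 min. Medium was then replaced with LPS (1 µg/mL) plus inhibitor for 24 h. Compounds were diluted from DMSO to 0.28–50000 nM, final DMSO 0.05% (v/v). Supernatant IL-6 was measured by mouse ELISA read at 570 nm.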

[2] = target: T1, Bromodomain-containing protein 4 (Mus musculus, UniProt Q9ESU6); test: as §1; format: cell-based; outline: as §2
[3] = target: Bromodomain-containing protein 4 (Mus musculus) (UniProt Q9ESU6); test: (§3) Inhibition of BRD4 in LPS-stimulated mouse RAW264.7 cells assessed as inhibition of NF-kappaB-mediated nitric oxide production preincubated for 30 mins followed by LPS stimulation measured after 24 hrs by spectrophotometric analysis; format: cell-based
Outline: (§4)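 RAW264.7 cells in DMEM/10% FBS, plated at 3 × 10^5 cells/mL, pretreated with inhibitor 30 min, then LPS (1 µg/mL) plus inhibitor for 24 h. Inhibitor concentrations 0.28–50000 nM from DMSO stock, final DMSO 0.05% (v/v). Nitrite in the supernatant was measured spectrophotometrically at 520 nm.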

[4] = target: T1, Bromodomain-containing protein 4; test: as §3; format: cell-based; outline: as §4
RAW264.7 = test: Cytotoxicity against mouse RAW264.7 cells assessed as cell viability up to 100 uM after 24 hrs by MTT assay; format: cell-based; conditions: raw264.7, 24 h
Outline: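 RAW264.7 macrophages seeded at 1 × 10^4 cells/well, settled 18 h at 37 °C, then exposed to inhibitors up to 100 µM for 24 h. Compounds were predissolved in DMSO and diluted in medium, final DMSO 0.05% (v/v). MTT (4 mg/ml) was added for 4 h at 37 °C, formazan solubilized in DMSO, and absorbance read at 570/630 nm.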

[5] = target: T2, Bromodomain-containing protein 3 (Homo sapiens, UniProt Q15059); test: Displacement of fluorescein-labeled MS574 from recombinant human BRD3 BrD1 after 1 hr by fluorescence anisotropy assay
Outline: (§5)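 Competition fluorescence anisotropy with His-tag-removed recombinant bromodomain (Ni-IDA purified, thrombin cleaved) at 0.25–1 µM, chosen so that 50–80% of probe is bound. FITC-labeled probe at 80 nM (≤2Kd), unlabeled ligand titrated, in PBS pH 7.4, read after 1 h at 25 °C. IC50 from curve fit, converted to Ki with the Nikolovska-Coleska correction to Cheng-Prusoff (one-site competitive). The resolvable Ki is limited by the probe Kd.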

[6] = target: SWI/SNF-related matrix-associated actin-dependent regulator of chromatin subfamily A member 4 (Homo sapiens, UniProt P51532); test: Displacement of fluorescein-labeled MS239 from recombinant human SMARCA4 bromodomain after 1 hr by fluorescence anisotropy assay; outline: as §5
[7] = target: Nucleosome-remodeling factor subunit BPTF (Homo sapiens, UniProt Q12830); test: Displacement of fluorescein-labeled MS239 from recombinant human BPTF after 1 hr by fluorescence anisotropy assay; outline: as §5
[8] = target: T3, Bromodomain-containing protein 7 (Homo sapiens, UniProt Q9NPI1); test: Displacement of fluorescein-labeled MS226 from recombinant human BRD7 after 1 hr by fluorescence anisotropy assay; outline: as §5
T3 sequence (Q9NPI1 whole entry): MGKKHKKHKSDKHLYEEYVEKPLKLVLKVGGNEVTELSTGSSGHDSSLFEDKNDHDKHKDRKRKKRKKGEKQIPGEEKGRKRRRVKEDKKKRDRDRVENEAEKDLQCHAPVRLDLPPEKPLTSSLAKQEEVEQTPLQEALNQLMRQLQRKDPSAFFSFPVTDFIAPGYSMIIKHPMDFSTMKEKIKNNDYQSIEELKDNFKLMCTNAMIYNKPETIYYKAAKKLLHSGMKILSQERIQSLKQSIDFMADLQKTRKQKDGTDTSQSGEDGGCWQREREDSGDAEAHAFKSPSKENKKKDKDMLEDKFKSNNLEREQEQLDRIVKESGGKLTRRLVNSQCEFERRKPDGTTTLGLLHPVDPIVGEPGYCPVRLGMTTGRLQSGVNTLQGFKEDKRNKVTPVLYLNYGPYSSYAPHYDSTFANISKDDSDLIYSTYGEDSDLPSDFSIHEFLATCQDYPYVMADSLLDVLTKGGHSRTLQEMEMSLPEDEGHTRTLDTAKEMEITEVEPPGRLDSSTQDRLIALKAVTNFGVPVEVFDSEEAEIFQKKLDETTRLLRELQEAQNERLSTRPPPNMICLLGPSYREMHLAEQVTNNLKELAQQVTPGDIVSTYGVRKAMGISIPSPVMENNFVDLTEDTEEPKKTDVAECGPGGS

[9] = target: Histone acetyltransferase KAT2B (Homo sapiens, UniProt Q92831); test: Displacement of fluorescein-labeled MS239 from recombinant human PCAF after 1 hr by fluorescence anisotropy assay; outline: as §5
CREB-binding protein = CREB-binding protein (Homo sapiens, UniProt Q92793); test: Displacement of fluorescein-labeled MS226 from recombinant human CBP bromodomain after 1 hr by fluorescence anisotropy assay; outline: as §5
[10] = target: T4, Bromodomain-containing protein 4 (Homo sapiens, UniProt O60885); test: Displacement of fluorescein-labeled MS574 from recombinant human BRD4 BrD2 after 1 hr by fluorescence anisotropy assay; outline: as §5
[11] = target: T4, Bromodomain-containing protein 4; test: Displacement of fluorescein-labeled MS574 from recombinant human BRD4 BrD1 after 1 hr by fluorescence anisotropy assay; conditions: for pKi: read-out: Ki; for Ki: read-out: pKi (converted); outline: as §5
[12] = target: T2, Bromodomain-containing protein 3; test: Displacement of fluorescein-labeled MS574 from recombinant human BRD3 BrD2 after 1 hr by fluorescence anisotropy assay; outline: as §5

Chain of Histone acetyltransferase KAT2B (Q92831 whole entry): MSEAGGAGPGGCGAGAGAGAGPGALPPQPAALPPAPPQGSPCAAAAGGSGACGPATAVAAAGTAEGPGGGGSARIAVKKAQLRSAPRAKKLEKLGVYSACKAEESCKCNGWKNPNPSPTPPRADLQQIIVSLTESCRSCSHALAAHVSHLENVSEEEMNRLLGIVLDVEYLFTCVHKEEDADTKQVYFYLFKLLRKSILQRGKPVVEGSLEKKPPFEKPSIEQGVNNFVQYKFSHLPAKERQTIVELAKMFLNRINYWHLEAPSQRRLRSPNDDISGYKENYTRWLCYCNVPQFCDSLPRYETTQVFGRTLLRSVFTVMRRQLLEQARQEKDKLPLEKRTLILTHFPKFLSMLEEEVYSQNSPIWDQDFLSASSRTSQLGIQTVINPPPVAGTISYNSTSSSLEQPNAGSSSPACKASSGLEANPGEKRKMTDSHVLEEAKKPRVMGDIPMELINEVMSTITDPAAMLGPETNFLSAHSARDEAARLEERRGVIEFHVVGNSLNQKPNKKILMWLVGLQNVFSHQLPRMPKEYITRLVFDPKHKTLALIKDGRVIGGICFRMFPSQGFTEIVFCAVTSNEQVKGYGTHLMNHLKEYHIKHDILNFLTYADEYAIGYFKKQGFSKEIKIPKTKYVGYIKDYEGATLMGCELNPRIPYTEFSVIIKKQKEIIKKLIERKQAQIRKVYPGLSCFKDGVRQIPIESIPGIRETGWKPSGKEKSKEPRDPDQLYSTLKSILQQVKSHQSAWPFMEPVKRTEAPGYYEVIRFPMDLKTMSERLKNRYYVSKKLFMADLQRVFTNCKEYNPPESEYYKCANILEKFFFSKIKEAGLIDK
Chain of CREB-binding protein (Q92793 whole entry): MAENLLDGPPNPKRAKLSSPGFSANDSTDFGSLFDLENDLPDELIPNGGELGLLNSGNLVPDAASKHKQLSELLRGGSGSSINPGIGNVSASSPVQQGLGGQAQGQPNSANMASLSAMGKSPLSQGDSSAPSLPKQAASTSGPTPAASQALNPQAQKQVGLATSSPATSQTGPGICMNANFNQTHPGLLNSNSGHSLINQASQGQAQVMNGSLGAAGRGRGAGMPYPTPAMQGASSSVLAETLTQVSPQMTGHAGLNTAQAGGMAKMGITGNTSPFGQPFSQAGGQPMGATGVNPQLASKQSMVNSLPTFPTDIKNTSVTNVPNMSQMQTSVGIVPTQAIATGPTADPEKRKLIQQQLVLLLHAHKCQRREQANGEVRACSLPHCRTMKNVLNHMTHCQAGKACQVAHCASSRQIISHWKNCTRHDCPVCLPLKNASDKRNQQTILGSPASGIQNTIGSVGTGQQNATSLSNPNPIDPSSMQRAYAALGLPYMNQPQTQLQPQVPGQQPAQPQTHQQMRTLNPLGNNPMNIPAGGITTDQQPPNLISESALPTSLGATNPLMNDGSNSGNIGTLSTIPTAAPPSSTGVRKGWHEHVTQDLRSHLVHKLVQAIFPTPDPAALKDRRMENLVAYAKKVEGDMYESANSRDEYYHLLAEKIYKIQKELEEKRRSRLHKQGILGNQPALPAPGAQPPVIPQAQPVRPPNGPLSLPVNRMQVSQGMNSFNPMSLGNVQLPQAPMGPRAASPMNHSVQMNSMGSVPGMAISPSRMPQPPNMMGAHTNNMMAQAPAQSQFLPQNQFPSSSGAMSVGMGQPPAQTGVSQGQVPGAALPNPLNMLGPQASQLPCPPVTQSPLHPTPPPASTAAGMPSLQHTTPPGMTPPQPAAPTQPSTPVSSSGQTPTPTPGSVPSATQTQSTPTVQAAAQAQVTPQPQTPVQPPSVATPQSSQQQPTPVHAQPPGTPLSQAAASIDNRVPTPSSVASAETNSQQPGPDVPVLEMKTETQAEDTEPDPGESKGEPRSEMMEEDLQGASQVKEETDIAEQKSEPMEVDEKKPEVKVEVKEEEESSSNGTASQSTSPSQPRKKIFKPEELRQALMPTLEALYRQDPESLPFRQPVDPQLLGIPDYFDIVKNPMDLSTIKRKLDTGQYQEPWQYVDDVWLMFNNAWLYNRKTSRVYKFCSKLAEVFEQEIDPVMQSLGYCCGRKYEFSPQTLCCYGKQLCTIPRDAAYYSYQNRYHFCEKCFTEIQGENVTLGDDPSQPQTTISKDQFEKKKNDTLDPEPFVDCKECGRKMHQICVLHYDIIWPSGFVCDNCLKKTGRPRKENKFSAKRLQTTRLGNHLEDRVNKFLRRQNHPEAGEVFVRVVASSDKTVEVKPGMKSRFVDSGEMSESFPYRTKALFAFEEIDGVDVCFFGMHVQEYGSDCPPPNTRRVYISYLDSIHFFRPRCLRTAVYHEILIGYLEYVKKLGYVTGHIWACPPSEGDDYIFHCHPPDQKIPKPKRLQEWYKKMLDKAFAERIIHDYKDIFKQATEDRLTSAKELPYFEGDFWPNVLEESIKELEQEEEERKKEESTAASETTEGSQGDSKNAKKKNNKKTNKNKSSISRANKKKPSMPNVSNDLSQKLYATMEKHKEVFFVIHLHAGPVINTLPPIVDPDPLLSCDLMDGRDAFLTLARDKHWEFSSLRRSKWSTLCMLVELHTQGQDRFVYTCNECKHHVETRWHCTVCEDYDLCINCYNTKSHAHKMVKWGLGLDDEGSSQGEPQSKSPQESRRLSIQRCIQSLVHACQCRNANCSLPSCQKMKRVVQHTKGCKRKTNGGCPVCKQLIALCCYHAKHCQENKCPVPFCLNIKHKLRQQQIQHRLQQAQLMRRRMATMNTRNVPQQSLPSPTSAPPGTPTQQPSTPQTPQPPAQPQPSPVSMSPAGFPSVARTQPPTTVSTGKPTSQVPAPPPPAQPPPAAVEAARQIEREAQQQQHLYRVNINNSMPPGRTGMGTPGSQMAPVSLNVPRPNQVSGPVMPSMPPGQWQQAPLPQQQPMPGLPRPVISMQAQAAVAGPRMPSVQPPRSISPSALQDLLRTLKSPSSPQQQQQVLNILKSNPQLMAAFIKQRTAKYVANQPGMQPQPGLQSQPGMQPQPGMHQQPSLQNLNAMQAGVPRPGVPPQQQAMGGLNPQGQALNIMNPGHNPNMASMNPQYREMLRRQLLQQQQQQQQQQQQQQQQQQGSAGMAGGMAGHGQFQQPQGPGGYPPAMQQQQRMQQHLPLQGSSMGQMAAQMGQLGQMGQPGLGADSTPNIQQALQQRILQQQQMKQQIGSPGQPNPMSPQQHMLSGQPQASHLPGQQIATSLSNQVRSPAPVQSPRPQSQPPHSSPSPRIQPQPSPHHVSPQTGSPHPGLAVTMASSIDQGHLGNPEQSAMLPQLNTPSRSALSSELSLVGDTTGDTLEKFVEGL
T2 sequence (Q15059 whole entry): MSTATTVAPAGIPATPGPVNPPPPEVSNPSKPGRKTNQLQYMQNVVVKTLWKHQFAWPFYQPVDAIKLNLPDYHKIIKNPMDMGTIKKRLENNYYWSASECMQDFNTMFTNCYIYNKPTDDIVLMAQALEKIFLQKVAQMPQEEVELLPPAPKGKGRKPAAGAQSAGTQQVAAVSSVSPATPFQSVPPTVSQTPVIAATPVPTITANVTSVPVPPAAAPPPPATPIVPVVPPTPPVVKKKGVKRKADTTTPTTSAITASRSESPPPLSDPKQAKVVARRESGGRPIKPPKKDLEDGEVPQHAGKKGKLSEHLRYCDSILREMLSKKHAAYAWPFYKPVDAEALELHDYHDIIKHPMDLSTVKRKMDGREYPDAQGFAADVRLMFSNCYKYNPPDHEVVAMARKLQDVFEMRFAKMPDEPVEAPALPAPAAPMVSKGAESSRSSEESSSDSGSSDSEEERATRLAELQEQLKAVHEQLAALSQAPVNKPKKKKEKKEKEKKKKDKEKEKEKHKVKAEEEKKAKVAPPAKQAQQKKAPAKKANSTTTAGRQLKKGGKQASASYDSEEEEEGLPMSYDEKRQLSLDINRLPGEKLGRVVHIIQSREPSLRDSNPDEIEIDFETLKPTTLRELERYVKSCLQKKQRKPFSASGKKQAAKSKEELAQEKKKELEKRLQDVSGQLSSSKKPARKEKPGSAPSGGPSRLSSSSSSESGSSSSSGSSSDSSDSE

Compound	inhibition [1]	pIC50 [2]	inhibition [3]	pIC50 [4]	Activity (RAW264.7)	pKi [5]	pKi [6]	pKi [7]	pKi [8]	pKi [9]	pKi (CREB-binding protein)	pKi [10]	pKi [11]	Ki [11] [µM]	pKi [12]
Cc1cc(/N=N/c2ccc(S(=O)(=O)Nc3ccccn3)cc2)c(N)c(C)c1O	Dose-dependent effect	4.63	Dose-dependent effect	4.42	Non-toxic	6.54	> 5.18	> 5.77	> 5.84	> 5.48	5.29	6.36	6.82	0.151	6.66
Cc1cc(/N=N/c2ccc(S(=O)(=O)Nc3ccccn3)cc2)c(N)cc1O	Dose-dependent effect	5.31	Dose-dependent effect	5.42	Non-toxic	7.00	5.10	5.22	5.57	5.26	5.66				6.85
Cc1cc(/N=N/c2ccc(S(=O)(=O)Nc3ccccn3)cc2)cc(C)c1O	Dose-dependent effect	4.80	Dose-dependent effect	4.33	Non-toxic	5.79	> 5.18		5.45		5.15	5.37	6.04	0.912	5.61
Cc1cc(/N=N/c2ccc(S(=O)(=O)Nc3ccccn3)cc2)c(N)c(Cl)c1O	Dose-dependent effect	5.42	Dose-dependent effect	5.47	Non-toxic	6.62	> 5.18	5.79	> 5.84	> 5.48	5.25				6.49
